System: MS2 coat protein
Assay: apparent Kd, MS2 coat protein; higher = weaker binding; RNA-MaP array; FMN 200 µM where present
Outline: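 Green signal was scaled to red-channel RNA signal and control-cluster median Fmax, and the apparent Kd was taken as the median of filtered per-cluster binding-curve fits. The binding series used SNAP-549-labelled MS2 coat protein from 0.7 or 1.5 nM, doubling to 3 µM, on designs transcribed by stalled E. coli RNA polymerase on Illumina sequencing-chip clusters. Each series ran without and then with constant ligand in 100 mM Tris-HCl pH 7.5, 80 mM KCl, 4 mM MgCl2, BSA, DTT, yeast tRNA and Tween-20.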

[1] = ligand present: flavin mononucleotide, designed as: OFF switch for flavin mononucleotide
[2] = designed as: OFF switch for flavin mononucleotide, no ligand
[3] = designed as: ON switch for flavin mononucleotide, no ligand
[4] = ligand present: flavin mononucleotide, designed as: ON switch for flavin mononucleotide

Sequence: ACAUGGUAGUAGAAGGGUAUUACUUUAGAUACAACCAUUUGUUUAGUUUAUACAGGAUAUGCUUACAUGAGGAUCACCCAUGUU
- apparent Kd [1]: 0.00874 µM

Sequence: UCAUACGUUGAGGAUAUGUCAGUUAGAAUAUUUACAGAAGGCGAUACAUGAGGAUCACCCAUGUUUAUGGGCAU
- apparent Kd [2]: 0.188 µM
- apparent Kd [1]: 0.207 µM

Sequence: GAUUGACAUGAGGAUCACCCAUGUGAGGAUAUCGGCUGGACCGUGUUGGCUUGCCUUUCGAGAAGGCGCAUAGG
- apparent Kd [2]: 0.0377 µM
- apparent Kd [1]: 0.042 µM

Sequence: GAUAGAGAGCAGGAUAUCUUGGGUAAGUAUCGUAGAGAAGGGCUCACAUGAGGAUCACCCAUGUGGUCCUAGAU
- apparent Kd [2]: 0.0127 µM
- apparent Kd [1]: 0.0295 µM

Sequence: CUUCUGUAAGGAUAUGUAAAUUGCUGACCACACCAGCACCGGCAGAAGGUACAUGAGGAUCACCCAUGUGGGUU
- apparent Kd [2]: 0.24 µM
- apparent Kd [1]: 0.148 µM

Sequence: AUAUGCCAUGUAAGGAUAUACUGGAGCAUAAGCUCGUAGAAGGUACAUGAGGAUCACCCAUGUGGACCCGACAC
- apparent Kd [2]: 0.0299 µM
- apparent Kd [1]: 0.0349 µM

Sequence: GGAUGACAAAGUCAUCCAAUUCGAACAUGAGGAUCACCCAUGUAGGAUAUGCUACACAAAGUGUAGCAGAAGGACAUGUGCCUU
- apparent Kd [2]: 0.0307 µM
- apparent Kd [1]: 0.183 µM

Sequence: UUGAGGUGUCAAGGAUAUGCUACCGUUUCGGUAGCAGAAGGUGAUCACAUGAGGAUCACCCAUGUAUGCAUGCGUGAGCGUGCU
- apparent Kd [3]: 0.0456 µM
- apparent Kd [4]: 0.285 µM

Sequence: CAUGAUUGACGAGGAUAUUGUUCUACAUGGCGACGAGAAGGCGUCUGUCACAUGAGGAUCACCCAUGUGAGUCUGGUGAAUGAG
- apparent Kd [2]: 0.0365 µM
- apparent Kd [1]: 0.0334 µM

Sequence: AUGGAUAUCACAGGAUAUGCUAUGGAUACCAUAGCAGAAGGGUGAUCCAUCCUAUGGCUGCACAUGAGGAUCACCCAUGUGUCC
- apparent Kd [3]: 0.107 µM
- apparent Kd [4]: 0.0111 µM

Sequence: UUCUUUACACGAGGAUAUCAUACAUGAGGAUCACCCAUGUUACUUUGUCUGUUAUUAUGUAUUAUUGAGAAGGCGUUUUUCUUU
- apparent Kd [2]: 0.0207 µM
- apparent Kd [1]: 0.0179 µM

Sequence: GUUUCGGGAGGAUAUGCGUGGAUUAUUUUCGUAUGUUGUUUACAUGAGGAUCACCCAUGUAGAAGGUCUGGAGC
- apparent Kd [2]: 0.0428 µM
- apparent Kd [1]: 0.228 µM

Sequence: CAAUUUAUAGCAGGAUAUACAAUACAAUGAUUAGUAGAAGGGUUUAAUACAUGAGGAUCACCCAUGUCAUGUGUCAUAAUAACC
- apparent Kd [2]: 0.0312 µM
- apparent Kd [1]: 0.0235 µM

Sequence: CCUCCACAUGAGGAUCACCCAUGUCAGGAUAUCGUGUGCGCGUUUUCGGUCUUUCGCGCGAGAAGGGACGACUG
- apparent Kd [2]: 0.0273 µM
- apparent Kd [1]: 0.0284 µM

Sequence: AGCUACGUUUCGUAGCAGUGUCAUCGAGAAGGCUCAUUAACAUGAGGAUCACCCAUGUAUUCAUGGGAGGAUAUCGAUGAUACA
- apparent Kd [3]: 0.131 µM
- apparent Kd [4]: 0.00922 µM

Sequence: UGUUGUAUUACAGGAUAUCUAUUAGUUUAAUUUAGAGAAGGGUAUUCACAUGAGGAUCACCCAUGUAUAUACGAGGAAGUUGUG
- apparent Kd [3]: 0.053 µM
- apparent Kd [4]: 0.0622 µM

Sequence: AGAAAUAAAAGAGAGGAUAUCCAAAAGAAAACAUGAGGAUCACCCAUGUAAAAGAAAAUAAAAUGGGAGAAGGCUCAAAAUAAAGA
- apparent Kd [3]: 0.115 µM
- apparent Kd [4]: 0.0226 µM

Sequence: AUCAGCACGUGAGGAUAUGCGUCACUGCGAAAGCAGUACGGUAAGAUCACAUGAGGAUCACCCAUGUAGAAGGCACGAGCUGAU
- apparent Kd [2]: 0.0166 µM
- apparent Kd [1]: 0.0381 µM

Sequence: UGGUACAUGGGAGGAUAUGGGAAGUUAACAUGAGGAUCACCCAUGUUAUGCCGAAAGGCAAAGAACUAGAAGGCCCAUGUACCU
- apparent Kd [3]: 0.0167 µM
- apparent Kd [4]: 0.0161 µM

Sequence: ACAUGAGGAUCACCCAUGUAGAAUGAAGAAGGUACGUUAUUGAUAUGCAGGAAGUGUCGGUGUUGUAAGGAUAUUCUAAUAAUU
- apparent Kd [3]: 0.0155 µM
- apparent Kd [4]: 0.00816 µM

Sequence: GUUUCCACAGGAAGGAACACUCGGAGAAGGGCACAUGAGGAUCACCCAUGUGCGGCUCGUCACGUGCAGGAUAUUCGAUAUAGA
- apparent Kd [2]: 0.0072 µM
- apparent Kd [1]: 0.0175 µM

Sequence: GCUGCAUGCAGAGGAUAUGACACAUGAGGAUCACCCAUGUAAUAAAUGAGAUUUUCGAAUGUAUCUCAGAAGGCUGCAUGCAGC
- apparent Kd [2]: 0.0166 µM
- apparent Kd [1]: 0.0894 µM

Sequence: GCCAAGUCAGGAUAUACAUGAGGAUCACCCAUGUAGGACGCUAUUUUGAUCUUGGUAGGUAGAAGGGACAUGGG
- apparent Kd [2]: 0.0242 µM
- apparent Kd [1]: 0.0212 µM

From the EternaBench riboswitch data
